{"data": "Measured values of several laboratories", "target": "Serine/threonine-protein kinase TAO3 (TAOK3, Homo sapiens, UniProt Q9H2K8)", "Sequence (Q9H2K8 1-898, as in one of the studies)": "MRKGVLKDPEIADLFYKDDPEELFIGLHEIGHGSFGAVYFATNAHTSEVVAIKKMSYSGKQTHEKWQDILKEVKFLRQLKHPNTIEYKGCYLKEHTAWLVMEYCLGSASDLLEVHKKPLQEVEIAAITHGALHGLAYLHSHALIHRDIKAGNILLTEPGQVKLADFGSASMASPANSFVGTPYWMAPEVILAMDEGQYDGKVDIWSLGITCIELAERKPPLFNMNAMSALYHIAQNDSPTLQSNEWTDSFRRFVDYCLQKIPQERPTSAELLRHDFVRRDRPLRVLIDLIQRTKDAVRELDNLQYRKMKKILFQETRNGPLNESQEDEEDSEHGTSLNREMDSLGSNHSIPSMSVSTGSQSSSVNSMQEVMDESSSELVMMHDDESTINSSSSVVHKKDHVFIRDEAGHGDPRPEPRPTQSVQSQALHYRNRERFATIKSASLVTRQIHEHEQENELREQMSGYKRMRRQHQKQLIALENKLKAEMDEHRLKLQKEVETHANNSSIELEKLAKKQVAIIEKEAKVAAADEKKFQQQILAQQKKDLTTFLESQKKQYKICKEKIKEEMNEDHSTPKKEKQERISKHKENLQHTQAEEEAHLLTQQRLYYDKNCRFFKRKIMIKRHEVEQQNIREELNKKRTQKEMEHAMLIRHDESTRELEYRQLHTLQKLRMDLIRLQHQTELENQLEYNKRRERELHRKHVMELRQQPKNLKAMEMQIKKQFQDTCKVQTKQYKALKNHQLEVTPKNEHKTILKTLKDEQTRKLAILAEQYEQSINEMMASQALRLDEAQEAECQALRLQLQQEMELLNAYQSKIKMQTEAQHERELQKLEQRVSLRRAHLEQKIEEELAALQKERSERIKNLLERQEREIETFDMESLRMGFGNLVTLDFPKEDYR", "note": "Compare with care: the assays were run in different laboratories."}
{"Compound": "CCN1CCN(Cc2ccc(C(=O)Nc3ccc(C)c(Oc4ccc5c(c4)CC(=O)N5)c3)cc2C(F)(F)F)CC1", "observed": "binding", "technique": "competition with immobilised ligand", "concentration": "1 µM", "remaining binding [%]": 100}
{"Compound": "CN(c1nccc(-c2cnn3ncccc23)n1)C1CC1", "observed": "binding", "concentration": "1 µM", "remaining binding [%]": 54}
{"Compound": "CNCc1ccccc1-c1csc([C@@H](C)Nc2nc(C)nc3cc(OC)c(OC)cc23)c1", "observed": "cell-free assay", "technique": "competition with immobilised ligand", "concentration": "1 µM", "remaining binding [%]": 83}
{"Compound": "COc1ncc2cc3ccccc3nc2c1C#N", "observed": "cell-free assay", "technique": "competition with immobilised ligand", "concentration": "5 µM", "remaining binding [%]": 100}
{"Compound": "FC(F)(F)Oc1cccc(-c2cnc3ccc(-c4ccncc4)nn23)c1", "observed": "binding", "technique": "competition with immobilised ligand", "concentration": "5 µM", "remaining binding [%]": 72}
{"Compound": "CN(CCCC(F)(F)F)c1nccc(-c2cnn3ncccc23)n1", "observed": "binding", "concentration": "1 µM", "remaining binding [%]": 61}
{"Compound": "O=C(Nc1c[nH]nc1C(=O)NC1CCNCC1)c1cc(F)cc(F)c1", "observed": "binding", "technique": "competition with immobilised ligand", "concentration": "1 µM", "remaining binding [%]": 70}
{"Compound": "O=C(c1ccc(Nc2nccc(-c3cc4ccccc4s3)n2)cc1)N1CCC(N2CCCC2)CC1", "observed": "binding", "technique": "competition with immobilised ligand", "concentration": "1 µM", "remaining binding [%]": 100}
{"Compound": "CCC(=O)N[C@H]1CC[C@@H](C(=O)N(C)c2ccc(-c3nc4ccccc4o3)cc2)C1", "observed": "cell-free assay", "technique": "competition with immobilised ligand", "concentration": "1 µM", "remaining binding [%]": 70}
{"Compound": "O=C(NCCCN1CCOCC1)c1ccc(Nc2ncc(Cl)c(-c3ccc(Cl)s3)n2)cc1", "observed": "binding", "technique": "competition with immobilised ligand", "concentration": "1 µM", "remaining binding [%]": 49}
{"Compound": "Cc1cc(NC(=O)c2cccc(S(F)(F)(F)(F)F)c2)cc(-n2ccn3nc(-c4cccnc4)cc23)c1", "observed": "cell-free assay", "technique": "competition with immobilised ligand", "concentration": "1 µM", "remaining binding [%]": 100}
{"Compound": "N[C@@H]1CCN(c2nccc(-c3cnn4ncccc34)n2)C1", "observed": "binding", "concentration": "1 µM", "remaining binding [%]": 100}
{"Compound": "O=C(c1ccc(Nc2ncc(Cl)c(-c3ccc(Cl)s3)n2)cc1)N1CCC(N2CCCC2)CC1", "observed": "binding", "technique": "competition with immobilised ligand", "concentration": "1 µM", "remaining binding [%]": 49}
{"Compound": "CC1CCCN1c1nccc(-c2cnn3ncccc23)n1 (stereo not shown)", "observed": "binding", "concentration": "1 µM", "remaining binding [%]": 48}
{"Compound": "CS(=O)(=O)c1cc(C2(NC(=O)c3cncc4c3cnn4-c3ccc(F)cc3)CC2)ccn1", "observed": "cell-free assay", "technique": "competition with immobilised ligand", "concentration": "1 µM", "remaining binding [%]": 97}
{"Compound": "C[C@H]1CCN(c2nccc(-c3cnn4ncccc34)n2)C1", "observed": "binding", "concentration": "1 µM", "remaining binding [%]": 86}
{"Compound": "CC1=C(C#N)[C@@H](c2ccc3[nH]nc(C)c3c2)C(C#N)=C(c2ccc(Cl)cc2)N1", "observed": "cell-free assay", "technique": "competition with immobilised ligand", "concentration": "1 µM", "remaining binding [%]": 100}
{"Compound": "COc1cnc(Nc2cccc(S(N)(=O)=O)c2)nc1N1CCN(c2ccccc2)C(=O)C1", "observed": "binding", "technique": "competition with immobilised ligand", "concentration": "1 µM", "remaining binding [%]": 93}
{"Compound": "CN1CCN(c2cnc3c(C4CCN(C(=O)c5ccc(OC(F)(F)F)cc5N)CC4)ncnc3c2)CC1", "observed": "cell-free assay", "technique": "competition with immobilised ligand", "concentration": "1 µM", "remaining binding [%]": 100}
{"Compound": "c1cnn2ncc(-c3ccnc(N4CCC45COC5)n3)c2c1", "observed": "binding", "concentration": "1 µM", "remaining binding [%]": 73}
{"Compound": "C[C@H](c1ccnc(Nc2nc3ccc(-c4cc(N(C)C)ncn4)cc3[nH]2)c1)N1CCN(C(=O)CC(F)(F)F)CC1", "observed": "cell-free assay", "technique": "competition with immobilised ligand", "concentration": "0.1 µM", "remaining binding [%]": 41}
{"Compound": "CN(C)c1nccc(-c2cnc3ncccn23)n1", "observed": "binding", "concentration": "1 µM", "remaining binding [%]": 68}
